SMILES strings stand for the structures. The source made the active and inactive calls.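 How the source made its calls: active means inhibition of at least 30% at any tested concentration; inactive means the rest.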

Usually IC50 stands for the point on the concentration scale where inhibition reaches its midpoint.

In one experiment the target is M18 aspartyl aminopeptidase (Plasmodium falciparum 3D7). Briefly: PfM18AAP enzyme inhibition, dose response, selectivity assay for PfM17LAP inhibitor project, biochemical, QFRET, H-Glu-NHMec substrate, set 3 (AID 602316). The conditions noted are these: recombinant PfM18AAP, H-Glu-NHMec fluorogenic cleavage. An outline of the steps: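 System – purified recombinant P. falciparum M18 aspartyl aminopeptidase (PFM18AAP) · Medium – Tris-HCl buffer pH 7.5, 2 mM CoCl2, 0.01% Triton X-100 · Timing – 90 min reaction, room temperature · Technique – NHMec fluorescence at 370/460 nm · Read-out basis – % inhibition and fitted IC50 · Replication – each dose tested in triplicate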
As to `CCCCOc1cccc(CC(=O)NO)c1`, the IC50 was 29.1 µM.

As for `CCCCOc1ccc(C(C)C(=O)NO)cc1` (stereo not drawn), the IC50 is 21.7 µM.

Regarding `CCCOc1ccc(CC(=O)NO)cc1`, the IC50 was 26.1 µM.

Take `CCC(C)Oc1ccc(CC(=O)NO)cc1` (stereo not drawn): the IC50 is 27.7 µM.

Still in this experiment, the particulars now being: recombinant PfM18AAP, H-Glu-NHMec fluorogenic cleavage; at 100 µM (top of the series).
In the case of `CCCCOc1ccc(CN(O)C(C)=O)cc1`, the inhibition result is “inactive”.

`CCCCOc1ccc(CN(O)C(=O)c2ccccc2)cc1`: the inhibition result is “inactive”.

For `CN(C)CCOc1ccc(CC(=O)O)cc1`, the inhibition result is “inactive”.

On to `CCCCOc1ccc(C(C)(C)C(=O)NO)cc1`, for which the inhibition entry was “inactive”.

With `CCCCOc1ccc(C(C)(C)C(=O)O)cc1`, the inhibition entry was “inactive”.

`CCCCOc1cccc(CC(=O)OC)c1`: the inhibition entry was “inactive”.

Consider `CCCCOc1ccc(C(C)C(=O)O)cc1` (stereo not drawn), for which the inhibition entry was “inactive”.

As for `CCCOc1ccc(CC(=O)O)cc1`, the inhibition result was “inactive”.

As for `CCCCOc1ccc(C(C)C(=O)OC)cc1` (stereo not drawn), the inhibition entry is “inactive”.

Values taken from PubChem BioAssay AID602316 (Southern Research Specialized Biocontainment Screening …, 2012).
